The list is not random: actives were taken first. Their share in the collection is about 1.7%.
ARNT TACC3 PPI: disruptors of human ARNT/TACC3 interaction; AlphaScreen His-ARNT PAS-B/GST-TACC3 binding, luminescence; TACC3 fragment carries E629A point mutation; inhibition, % at 9.99 µM; 390,000 compounds, 0.66% hits; AID 623870;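 active = mean inhibition of replicates at least 50% and at least half of replicates each reaching 50%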;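 also: 0% = complete ARNT plus TACC3 wells and 100% = ARNT alone without TACC3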
miR122 inh: blocks miR-122 activity in Huh7 sensor cells; 340,000 compounds, 0.3% hits; activation (reporter increase), % at 12.5 µM; Huh7 miR-122 Renilla luciferase sensor, 48 h; neutral wells = 0, positive control = 100;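 active = mean replicate activation score at least 90 and every replicate individually at or above 90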;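 also: higher luciferase means less miR-122 activity so hits act as miR-122 inhibitors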
CAL PDZ FP-1: CAL PDZ (human) peptide binding inhibition; inhibition, % at 24.9 µM; 300,000 compounds, 0.92% hits; AID 602252; purified CAL PDZ, TMR-peptide fluorescence polarization, 1 h;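 active = mean inhibition of at least 30% with at least half of replicates also reaching 30%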;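 also: 0% = DMSO neutral control and 100% = excess unlabeled competitor peptide PRC23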
F508del corr: CFTR F508del correction in bronchial cells; activity (quench increase), % at 7.58 µM; CFBE cells, YFP halide quenching; stimulated with forskolin plus potentiator P3; % fluorescence drop versus neutral controls; 350,000 compounds, 0.36% hits;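 active = mean added fluorescence quench of at least 8% versus neutral control, with both replicates also reaching 8%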;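 also: cells transiently co-express mutant CFTR-F508del with the halide-sensitive YFP; corrector assay measuring rescue of mutant channel to the surface after 24 h compound exposure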
CAL PDZ FP-2: blocks peptide binding to human CAL PDZ domain | AID 504414 | purified CAL PDZ, TMR-peptide fluorescence polarization, 1 h | Q9HD26 | inhibition, % at 20 µM | 330,000 compounds, 0.02% hits;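 active = highest replicate inhibition of at least 40%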;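 also: plate controls were DMSO neutral control wells for no effect and unlabeled competitor peptide control wells for full effect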
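Control set: unlabelled peptide and DMSO controls / Material: purified CerCALP PDZ construct / Timing: 1 h incubation at room temperature before polarization reading / Doses: 20 µM, one dose / Detection: fluorescence polarization (mP)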
PGC1a acetyl inh: modulators of PGC1a acetylation | U2OS PGC1a acetylation, AlphaScreen anti-acetyl-lysine; with virally co-expressed GCN5 acetyltransferase | inhibition, % at 15.6 µM | 350,000 compounds, 0.17% hits;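 active = every replicate shows inhibition of at least 40%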;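 also: 0% = neutral control wells and 100% = positive control wells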
* hit, by the source's call; x = no result given; + = active, no number; [ ] = dose if it differs, or a comment.

SMILES	ARNT TACC3 PPI	miR122 inh	CAL PDZ FP-1	F508del corr	CAL PDZ FP-2	PGC1a acetyl inh
COCC(=O)N1C[C@H](C)[C@@H](OC)CN(C)C(=O)c2cc(NC(=O)Nc3cccc(F)c3)ccc2OC[C@@H]1C	x	x	x	-2	x	14
O=C(NCC1CCCO1)C(=O)N/N=C/c1cc(Cl)ccc1O (stereo not given)	46*	9	1	2	0	33
C[C@@H]1CN([C@@H](C)CO)C(=O)c2cccc(NS(=O)(=O)c3ccccc3)c2O[C@@H]1CN(C)Cc1ccc(C(=O)Nc2ccccc2N)cc1	-1	181*[16.7 µM]	x	0	x	-2
CCOc1ccc(-c2nnc(SCC(=O)O)n2Cc2ccccc2)cc1	-3	-5	-4	-1	x	8
Cc1ccc(S(=O)(=O)N(C)C[C@H]2Oc3ccc(NC(=O)CCCCCC(=O)Nc4ccccc4N)cc3CC(=O)N([C@H](C)CO)C[C@@H]2C)cc1	-7	-4[16.7 µM]	x	-2	x	9
COc1ccccc1-c1cnc2c(c1)C(=O)N([C@@H](C)CO)C[C@@H](C)[C@@H](CN(C)Cc1cccc(F)c1)O2	0	-4[16.7 µM]	x	0	x	-7
C[C@H]1CN([C@@H](C)CO)C(=O)c2cccc(NC(=O)c3cnccn3)c2O[C@H]1CN(C)S(=O)(=O)c1ccc(Cl)cc1	x	0[16.7 µM]	x	-3	x	9
O=C1C=CCCN1C(=O)/C=C/c1cccc(Br)c1	x	x	x	1	x	46*
Cc1ccc(S(=O)(=O)N=Nc2c(O)[nH]c3ccccc23)cc1	0	10	32*	x	-1	9
CO[C@H]1CC[C@@H]2CCN(C)C(=O)[C@H](C)[C@@H](OC)CN(C)C(=O)c3cccc(C#N)c3OC[C@@H]1O2	-14	x	x	0	x	-3
CO[C@@H]1CN(C)C(=O)c2cc(NC(C)=O)ccc2OC[C@H](C)N(C(=O)c2ccccc2F)C[C@H]1C	-4	18[16.7 µM]	x	-1	x	3
CCOc1ccccc1C(=O)N1CCN(c2cccc(Cl)c2)CC1	26	139*	x	x	-2	5
COc1ccccc1NC(=O)c1ccccc1S(=O)(=O)c1ccc([N+](=O)[O-])cc1	-1	-2	72*	-1	0	-6
COc1ccc(C)cc1NS(=O)(=O)c1ccc2c(c1)CCN2C(C)=O	-4	92*	1	3	0	-12
CC1CCCN(C(=O)Cn2nnc(-c3cccnc3)n2)C1 (stereo not given)	x	91*	7	x	-1	-1
CN1C(=S)SC(C)(C)C1/[N+]([O-])=C/c1cccnc1 (stereo not given)	-4	-2	123*	x	x	8
O=C1C=C(c2ccccc2)C(c2ccccc2)C1 (stereo not given)	-1	-4	x	0	48*	-3
COc1cc(NS(=O)(=O)c2ccc(OC)c(C)c2C)c(OC)cc1Cl	-16	272*	-3	x	-2	-24
Cc1cc(C)cc(NC(=O)C2CCN(c3nccs3)CC2)c1	x	128*	2	x	-1	-16
O=C(N[C@@H]1CC[C@@H](CCn2cc(C3CC3)nn2)O[C@@H]1CO)c1cccnc1	-16	-6[16.7 µM]	x	-1	x	-13
CC1=C(C(=O)OCC2CCCO2)C(c2ccncc2)C2=C(CC(C)(C)CC2=O)N1 (stereo not given)	-6	-2	40*	x	x	9
O=C(O)c1cccnc1C(=O)O	50*	0	-3	0	0	3
NS(=O)(=O)c1ccc(CCNC(=O)COC(=O)Cc2ccc([N+](=O)[O-])cc2)cc1	-4	-7	34*	1	1	9
COC(=O)C[C@@H]1CC[C@@H](NC(=O)Nc2ccc(C(F)(F)F)cc2)[C@@H](CO)O1	-17	x	x	4	x	3
O=C(C[C@@H]1C[C@H]2c3cc(NS(=O)(=O)c4ccc(F)cc4)ccc3O[C@H]2[C@H](CO)O1)NCc1cccc(F)c1	5	8[16.7 µM]	x	0	x	1
SMILES	ARNT TACC3 PPI	miR122 inh	CAL PDZ FP-1	F508del corr	CAL PDZ FP-2	PGC1a acetyl inh
C[C@H]1CN([C@@H](C)CO)C(=O)Cc2cc(NC(=O)NC3CCCCC3)ccc2O[C@H]1CN(C)S(=O)(=O)c1ccc(Cl)cc1	-5	-7[16.7 µM]	x	-2	x	-3
CO[C@H]1CN(C)C(=O)c2cc(NC(=O)C3CC3)ccc2OC[C@H](C)N(CCc2ccccc2)C[C@@H]1C	-14	-8[16.7 µM]	x	0	x	1
C[C@H]1CCCCO[C@H](CN(C)C(=O)Nc2ccc(C(F)(F)F)cc2)[C@@H](C)CN([C@@H](C)CO)C(=O)c2cc(NC(=O)Nc3ccc(F)cc3)ccc2O1	2	-6[16.7 µM]	x	8.0*	x	18
Cc1cc(C)n(CC(=O)c2ccc(Cl)cc2)n1	-4	-6	0	-1	-1	-3
Cc1c(C)c2c(OCC(=O)N3CCC(C(=O)O)CC3)cc3c(c2oc1=O)CCC(C)(C)O3	45*	-4	-5	x	-2	9
Cn1nnnc1Sc1ncnc2scc(-c3ccc4c(c3)OCO4)c12	47*	0	-2	-7	-3	-22
C[C@@H]1CN([C@@H](C)CO)C(=O)c2cc(NC(=O)Nc3ccc4c(c3)OCO4)ccc2O[C@@H](C)CCCCO[C@H]1CN(C)Cc1ccccc1	19	8[16.7 µM]	x	-2	x	-12
COc1ccc(S(=O)(=O)NCCSC(C)(C)C)c(Cl)c1Cl	1	253*	-6	x	-2	-26
COCCOC(=O)c1c(C)nc(SCC(=O)Nc2cccc3ccccc23)c(C#N)c1-c1ccco1	-2	-6	-1	x	0	-3
COc1ccc(N=C2C(=O)N3CCCc4cccc2c43)cc1	0	x	-3	12*	0	x
Cc1ccccc1C(=O)NNC(=S)NC(=O)c1ccc(Cl)cc1Cl	6	x	-4	-1	-2	-2
CCN(CC)c1ccc(C=Nc2cc(C)ccc2C)c(O)c1	x	20	5	x	0	2
O=C(Nc1ccc(Cl)cc1)N1CCN(C(=O)C2CCCO2)CC1 (stereo not given)	0	-5	-6	-3	0	-6
CC(C)OC(=O)/C(C#N)=C/c1ccc(-c2ccc(SC(F)F)cc2)o1	-5	x	3	x	-1	x
CCOc1ccccc1Nc1cc2n(c(=O)n1)CCc1cc(OC)c(OC)cc1-2	18	x	-4	4	-2	x
CCC(C)NC(=S)Nc1ccccc1 (stereo not given)	-8	x	75*	2	0	x
CC(C)NC(=O)N1CCCCN2[C@H](CO)[C@H](c3ccc(C#Cc4ccccc4)cc3)[C@H]2C1	9	-5[16.7 µM]	x	1	x	-21
Cc1nnc2sc(SCC(=O)Nc3ccc(Br)cc3)nn2c1=O	74*	0	3	0	-1	8
C[C@@H]1CCCCO[C@H](CN(C)C(=O)Nc2ccc(F)cc2)[C@@H](C)CN([C@@H](C)CO)C(=O)c2cc(NC(=O)c3ccccc3)ccc2O1	1	7[16.7 µM]	x	-3	x	-1
O=S(=O)(N[C@@H]1CC[C@H](CCn2cc(-c3ccc(F)cc3)nn2)O[C@@H]1CO)c1ccccc1F	6	x	x	0	x	x
CSc1ccccc1NC(=O)CN1CCN(S(=O)(=O)c2ccccc2[N+](=O)[O-])CC1	4	6	+	0	-1	16
c1ccc(-c2nc(N3CCCCCC3)c3ccccc3n2)nc1	76*	-10	3	x	0	9
C=CS(=O)(=O)N(Cc1ccccc1)[C@H](CO)CC(C)C	-30	1	0	-1	0	-16
